By IC50 is commonly meant the concentration at which inhibition is half-maximal. The term inhibition denotes the change of the read-out against control, counted positive when it falls.

This is an account of results in ChEMBL document CHEMBL1157054, “Design, synthesis and biological evaluation of indane-2-arylhydrazinylmethylene-1,3-diones and indol-2-aryldiazenylmethylene-3-ones as beta-amyloid aggregation inhibitors” (Eur J Med Chem, 2010).

The structures appear in SMILES notation. The source made the active and inactive calls. The calls are words filed in the database; no cut-off is given here.

A short description of one test: Inhibition of amyloid beta (1 to 40) aggregation assessed as inhibition of fibril formation by thioflavin T fluorescent dye assay. In a few lines: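 ThT fluorimetric assay on HFIP-pretreated Aβ1-40, 30 µM in PBS pH 7.4 containing 2% HFIP and 10% DMSO, incubated 2 h at 25 °C. Fluorescence read after mixing with 25 µM ThT (phosphate pH 6.0), ex 440/em 485 nm, blank-corrected vs inhibitor-free aggregation. IC50 from 5-7 concentrations tested in triplicate, three independent experiments.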
In the case of `O=C1C(=C/N=N/c2cccc(Cl)c2)Nc2ccccc21`, the half-inhibitory concentration (IC50) was 2.5 µM.
On the same count and under the same terms, under `Cc1ccc(/N=N/C=C2Nc3ccccc3C2=O)cc1` stands 3.6 µM; under `O=C1C(=CNNc2ccccc2Cl)C(=O)c2ccccc21`, 32 µM.
`O=C1C(=C/N=N/c2ccccc2)Nc2ccc(Br)cc21`: the 50% inhibitory concentration (IC50) was 35 µM.
Same read-out and setting: for `O=C1C(=CNNc2cccc(Cl)c2)C(=O)c2ccccc21` the value was 18 µM.
Same read-out and setting: under `O=C1C(=C/N=N/c2ccccc2Cl)Nc2ccc(Br)cc21` stands 7.8 µM; under `COc1ccc2[nH]cc(/C=N\Nc3ccc(Cl)cc3)c2c1`, 23 µM.
Consider `O=C1C(=C/N=N/c2cccc(Cl)c2)Nc2ccc(Br)cc21`, for which the IC50 amounted to 4.4 µM.
Still for that read-out and setting: under `CC(C)c1ccc(/N=N/C=C2Nc3ccccc3C2=O)cc1` stands 1.4 µM; under `O=C1C(=CNNc2ccc(Cl)cc2)C(=O)c2ccccc21`, 23 µM.
Consider `O=C1C(=C/N=N/c2ccccc2Cl)Nc2ccccc21`, for which the concentration for half-maximal inhibition (IC50) worked out at 13 µM.
With `Cc1ccc(/N=N/C=C2Nc3ccc(Br)cc3C2=O)cc1`, the half-maximal inhibitory concentration (IC50) was determined as 51 µM.
The same measure, in the same setting: for `CC(C)c1ccc(/N=N/C=C2Nc3ccc(Br)cc3C2=O)cc1` the value was 23 µM.
On the same count and under the same terms, under `O=c1c(O)c(-c2ccc(O)c(O)c2)oc2cc(O)cc(O)c12` [QUERCETIN] stands 0.8 µM; under `CC(C)c1ccc(NNC=C2C(=O)c3ccccc3C2=O)cc1`, 18 µM.
Consider `O=C1C(=C/N=N/c2ccccc2)Nc2ccccc21`, for which the half-maximal inhibitory concentration (IC50) came to 8.8 µM.

The next test is described as follows: Inhibition of amyloid beta (1 to 40) aggregation assessed as inhibition of protofibril formation after 3 days. In a few lines:
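Aβ1-40 (30 µM) with compound at 50 µM in 0.217 M phosphate buffer pH 8.0, 10% ethanol, incubated at 37 °C up to 7 days; aliquots taken at time points, applied to carbon-coated grids, negatively stained with 2% uranyl acetate, imaged by TEM at 60 kV, 60,000-fold magnification; qualitative fibril/protofibril assessment.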
In the case of `CC(C)c1ccc(/N=N/C=C2Nc3ccccc3C2=O)cc1`, the inhibition result was “Active”.

The next test can be described thus: Inhibition of amyloid beta (1 to 40) aggregation assessed as inhibition of fibril formation at 100 uM by thioflavin T fluorescent dye assay. In a few lines:
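Aβ1-40 (HFIP-treated, lyophilized) at 30 µM in PBS (0.01 M, NaCl 0.1 M, pH 7.4) with 2% HFIP and 10% DMSO, test compound 100 µM; triplicate incubations, 2 h at 25 °C. Sample mixed with 25 µM ThT in 0.025 M phosphate pH 6.0; fluorescence ex 440/em 485 nm. Percent inhibition = 100 − [(Fi − Fb)/F0]×100, blank-corrected against free Aβ aggregation.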
With `Cc1ccc(NNC=C2C(=O)c3ccccc3C2=O)cc1`, the inhibition turned out to be 44%.
The same measure, in the same setting: under `O=C1C(=C/N=N/c2ccc(Cl)cc2)Nc2ccc(Br)cc21` stands 20%; under `O=C1CCC(=O)C1=CNNc1ccc(Cl)cc1`, 44%.
Still for that read-out and setting: for `O=C1C(=C/N=N/c2ccc(Cl)cc2)Nc2ccccc21` the value was 33%; for `O=C1C(=CNNc2ccccc2)C(=O)c2ccccc21`, 49%; for `O=c1c(=NNc2ccc(Cl)cc2)c(=O)c2ccccc12`, 38%.
On to `O=C1C(=C/N=N/c2ccc(Cl)c(Cl)c2)Nc2ccc(Br)cc21`, for which the inhibition was 23%.
